# According to ChEMBL document CHEMBL5108029, “SILAC-based chemoproteomics reveals a neoligan analogue as an anti-inflammatory agent targeting IRGM to ameliorate cytokine storm” (Eur J Med Chem, 2022):
# Calls of active or inactive are those of the source. The rule behind the calls is not given here.
# Assays:
# RAW264.7 [1] = assay: Anti-inflammatory activity against LPS-stimulated mouse RAW264.7 cells assessed as proportion of polarized M1 macrophages at 500 nM incubated for 48 hrs in presence of LPS by flow cytometry (reference value: 90.3%); format: functional
# Method in brief: (§1)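 RAW 264.7 cells in DMEM with 10% heat-inactivated FBS at 37 °C, 5% CO2, subcultured at 70–80% confluence. Seeded at 1 × 10^6 cells/mL in medium with 1 μg/mL LPS, with compound at final 100 nM or 500 nM. After 48 h, M1 differentiation and TNF-α are read by flow cytometry.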
# RAW264.7 [2] = assay: Anti-inflammatory activity against LPS-stimulated mouse RAW264.7 cells assessed as TNF-alpha expression of M1 macrophages at 100 nM incubated for 48 hrs in presence of LPS by flow cytometry (reference value: 82.1%); format: functional; method in brief: as §1
# RAW264.7 [3] = assay: Anti-inflammatory activity against LPS-stimulated mouse RAW264.7 cells assessed as TNF-alpha expression of M1 macrophages at 500 nM incubated for 48 hrs in presence of LPS by flow cytometry (reference value: 82.1%); format: functional; method in brief: as §1
# RAW264.7 [4] = assay: Anti-inflammatory activity against LPS-stimulated mouse RAW264.7 cells assessed as proportion of polarized M1 macrophages at 100 nM incubated for 48 hrs in presence of LPS by flow cytometry (reference value: 90.3%); format: functional; method in brief: as §1
# [5] = Inhibition of cytokine storm in CLP-induced sepsis C57BL/6J mouse model assessed as disruption of Th1 and Th2 cells imbalance by measuring CD4+IFNgamma-positive cells at 100 mg/kg by flow cytometry (reference value: 73.7%); format: functional; parameters: scale not given: the % may be the effect or the level left
# [6] = Inhibition of cytokine storm in CLP-induced sepsis C57BL/6J mouse model assessed as disruption of Th1 and Th2 cells imbalance by measuring CD4+IL4-negative cells at 100 mg/kg by flow cytometry (reference value: 95.3%); format: functional; parameters: scale not given: the % may be the effect or the level left
# [7] = target: T1, Immunity-related GTPase family M protein 1 (Mus musculus) (UniProt Q60766); assay: Binding affinity to IRGM in LPS-stimulated mouse RAW264.7 cells at 100 uM preincubated with LPS for 48 hrs followed by incubation with compound for 3 hrs by immunoblot analysis; format: cell-based
# T1 sequence (whole entry): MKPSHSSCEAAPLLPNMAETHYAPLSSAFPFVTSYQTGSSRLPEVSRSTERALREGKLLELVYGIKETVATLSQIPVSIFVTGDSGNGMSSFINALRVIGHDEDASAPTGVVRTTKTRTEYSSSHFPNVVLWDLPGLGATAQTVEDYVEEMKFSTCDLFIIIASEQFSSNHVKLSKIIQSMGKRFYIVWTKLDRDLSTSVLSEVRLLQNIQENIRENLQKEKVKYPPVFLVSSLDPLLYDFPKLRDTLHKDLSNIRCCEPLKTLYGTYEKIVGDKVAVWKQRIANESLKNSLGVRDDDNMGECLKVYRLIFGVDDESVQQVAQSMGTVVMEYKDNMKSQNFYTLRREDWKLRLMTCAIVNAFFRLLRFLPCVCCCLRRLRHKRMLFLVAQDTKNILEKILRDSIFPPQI
# Method in brief: (§2)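 Lysates of LPS-polarized (1 μg/mL, 48 h) RAW 264.7 cells at 2 mg/mL, incubated 3 h at room temperature with 100 μM probe 10 plus competitor at 10–100 μM. Then UV 365 nm crosslinking, click with biotin-azide, streptavidin pull-down, and immunoblotting for IRGM.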
# [8] = Inhibition of cytokine storm in CLP-induced sepsis C57BL/6J mouse model assessed as disruption of Th1 and Th2 cells imbalance by measuring CD4+IL4-positive cells at 100 mg/kg by flow cytometry (reference value: 4.69%); format: functional; parameters: scale not given: the % may be the effect or the level left
# CD4+ve Th [9] = assay: Cytotoxicity against C57BL/6 mouse CD4+ T-lymphocytes at 500 nM measured upto 48 hrs; format: toxicity, cell-based; settings: 0.5 µM
# Mus musculus [10] = assay: Anti-inflammatory activity against CLP-induced sepsis C57BL/6J mouse model assessed as proportion of neutrophils at 100 mg/kg by flow cytometry (reference value: 6.6%); format: functional
# Mus musculus [11] = assay: Anti-inflammatory activity against CLP-induced sepsis C57BL/6J mouse model assessed as proportion of Tr1 cells producing IL-10 at 100 mg/kg by flow cytometry (reference value: 24.5%); format: functional
# [12] = Inhibition of cytokine storm in CLP-induced sepsis C57BL/6J mouse model assessed as reduction in Th17 cell differentiation by measuring CD4+IL17A-negative cells at 100 mg/kg by flow cytometry (reference value: 50.2%); format: functional; parameters: scale not given: the % may be the effect or the level left
# RAW264.7 [13] = assay: Anti-inflammatory activity against LPS-stimulated mouse RAW264.7 cells assessed as reduction in M1 polarization of macrophages at 100 to 500 nM incubated for 48 hrs in presence of LPS by flow cytometry; format: functional, cell-based; settings: dose 100-500 nM; method in brief: as §1
# CD4+ve Th [14] = assay: Inhibition of cytokine storm in ConA/1L-12-stimulated C57BL/6 mouse CD4+ T-lymphocytes assessed as reduction in Th1 cell differentiation by measuring proportion of CD4+IFNgamma-negative cells at 500 nM incubated for 48 hrs by flow cytometry (reference value: 31%); format: functional; parameters: scale not given: the % may be the effect or the level left
# Method in brief: (§3)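 Splenocytes from C57BL/6 mice after erythrocyte lysis, filtration and counting. Cultured in complete medium with ConA and IL-2 under Th1, Th2 or Th17 differentiation conditions with compound for 48 h. Then PMA, ionomycin and GolgiStop (1:1000) for 4 h. CD4 and intracellular cytokines stained and read by flow cytometry.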
# CD4+ve Th [15] = assay: Inhibition of cytokine storm in ConA/1L-12-stimulated C57BL/6 mouse CD4+ T-lymphocytes assessed as reduction in Th2 cell differentiation by measuring proportion of CD4+IL4-positive cells at 500 nM incubated for 48 hrs by flow cytometry (reference value: 67.6%); format: functional; parameters: scale not given: the % may be the effect or the level left; method in brief: as §3
# Mus musculus [16] = assay: Anti-inflammatory activity against CLP-induced sepsis C57BL/6J mouse model assessed as reduction in edema and hepatocyte necrosis at 100 mg/kg by Hematoxylin and eosin staining based analysis; format: functional, organism-based
# Method in brief: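 Liver tissue from CLP-septic C57BL/6J male mice (8–10 wk), stained with H&E and examined for edema and hepatocyte necrosis.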
# [17] = target: T2, Immunity-related GTPase family M protein (Homo sapiens) (UniProt A1A4Y4); assay: Binding affinity to IRGM (unknown origin) by gene ontology analysis
# T2 sequence (whole entry): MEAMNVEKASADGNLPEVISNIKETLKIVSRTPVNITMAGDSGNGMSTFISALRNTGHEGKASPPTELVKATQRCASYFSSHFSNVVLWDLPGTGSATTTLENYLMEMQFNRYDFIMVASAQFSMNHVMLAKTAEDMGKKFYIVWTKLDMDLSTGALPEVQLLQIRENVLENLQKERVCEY
# [18] = target: T2, Immunity-related GTPase family M protein (Homo sapiens); assay: Binding affinity to IRGM (unknown origin) assessed as protection of protein from pronase proteolysis by DARTS analysis; settings: dose 1-100 µM, DDE = dose-dependent effect
# Method in brief: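 DARTS: samples treated with compound at 1–100 μM, then digested with pronase; IRGM detected by immunoblot.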
# CD4+ve Th [19] = assay: Inhibition of cytokine storm in ConA/1L-12-stimulated C57BL/6 mouse CD4+ T-lymphocytes assessed as reduction in Th1 cell differentiation by measuring proportion of CD4+IFNgamma-positive cells at 500 nM incubated for 48 hrs by flow cytometry (reference value: 69%); format: functional; parameters: scale not given: the % may be the effect or the level left; method in brief: as §3
# CD4+ve Th [20] = assay: Inhibition of cytokine storm in ConA/1L-12-stimulated C57BL/6 mouse CD4+ T-lymphocytes assessed as reduction in Th17 cell differentiation by measuring proportion of CD4+IL17A-negative cells at 500 nM incubated for 48 hrs by flow cytometry (reference value: 31.6%); format: functional; parameters: scale not given: the % may be the effect or the level left; method in brief: as §3
# CD4+ve Th [21] = assay: Inhibition of cytokine storm in ConA/1L-12-stimulated C57BL/6 mouse CD4+ T-lymphocytes assessed as reduction in Th17 cell differentiation by measuring proportion of CD4+IL17A-positive cells at 500 nM incubated for 48 hrs by flow cytometry (reference value: 68.4%); format: functional; parameters: scale not given: the % may be the effect or the level left; method in brief: as §3
# Mus musculus [22] = assay: Anti-inflammatory activity against CLP-induced sepsis C57BL/6J mouse model assessed as proportion of M1 macrophages at 100 mg/kg by flow cytometry (reference value: 98.4%); format: functional
# CD4+ve Th [23] = assay: Inhibition of cytokine storm in ConA/1L-12-stimulated C57BL/6 mouse CD4+ T-lymphocytes assessed as reduction in Th2 cell differentiation by measuring proportion of CD4+IL4-negative cells at 500 nM incubated for 48 hrs by flow cytometry (reference value: 32.4%); format: functional; parameters: scale not given: the % may be the effect or the level left; method in brief: as §3
# Mus musculus [24] = assay: Anti-inflammatory activity against CLP-induced sepsis C57BL/6J mouse model assessed as proportion of Foxp3-positive Treg cells at 100 mg/kg by flow cytometry (reference value: 2.08%); format: functional
# RAW264.7 [25] = assay: Anti-inflammatory activity against LPS-stimulated mouse RAW264.7 cells assessed as reduction in TNF-alpha expression of M1 macrophages at 100 to 500 nM incubated for 48 hrs in presence of LPS by flow cytometry; format: functional, cell-based; settings: dose 100-500 nM; method in brief: as §1
# [26] = target: T2, Immunity-related GTPase family M protein (Homo sapiens); assay: Binding affinity to IRGM (unknown origin) assessed as protection of protein from temperature-dependent denaturation at 100 uM by CETSA analysis
# [27] = Inhibition of cytokine storm in CLP-induced sepsis C57BL/6J mouse model assessed as reduction in Th17 cell differentiation by measuring CD4+IL17A-positive cells at 100 mg/kg by flow cytometry (reference value: 49.8%); format: functional; parameters: scale not given: the % may be the effect or the level left
# [28] = target: T1, Immunity-related GTPase family M protein 1 (Mus musculus); assay: Binding affinity to IRGM in LPS-stimulated mouse RAW264.7 cells at 100 uM preincubated with LPS for 48 hrs followed by incubation with compound for 3 hrs by SILAC-pull down based analysis; format: cell-based
# Method in brief: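 RAW 264.7 cells were SILAC heavy- or light-labeled and polarized with 1 μg/mL LPS for 48 h. Lysates at 2 mg/mL in PBS: heavy with probe 10 (100 μM), light with 100 μM competitor, 3 h at room temperature. Then 365 nm UV at 4 °C and click with biotin-azide (final 500 μM) and Cu+ (final 1 mM) for 3 h. Acetone precipitation, streptavidin bead capture, SDS-PAGE and MS; Heavy/Light ratios by MaxQuant.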
# [29] = target: T1, Immunity-related GTPase family M protein 1 (Mus musculus); assay: Binding affinity to IRGM in LPS-stimulated mouse RAW264.7 cells by competitive pull down based immunoblot analysis; format: cell-based; settings: dose 10-100 µM, DDE = dose-dependent effect; method in brief: as §2
# [30] = Inhibition of cytokine storm in CLP-induced sepsis C57BL/6J mouse model assessed as disruption of Th1 and Th2 cells imbalance by measuring CD4+IFNgamma-negative cells at 100 mg/kg by flow cytometry (reference value: 26.3%); format: functional; parameters: scale not given: the % may be the effect or the level left
Structure (SMILES),Activity (RAW264.7 [1]),Activity (RAW264.7 [2]),Activity (RAW264.7 [3]),Activity (RAW264.7 [4]),Activity (CD4+ve Th [9]),Activity (RAW264.7 [13]),Activity (CD4+ve Th [14]),Activity (CD4+ve Th [15]),Activity (CD4+ve Th [19]),Activity (CD4+ve Th [20]),Activity (CD4+ve Th [21]),Activity (CD4+ve Th [23]),Activity (RAW264.7 [25]),further results
C#CCCC1(CCOc2cc3c(cc2CC=C)[C@H](C)[C@@H](c2ccc(OC)c(OC)c2)O3)N=N1,82.6%,28.9%,26.6%,81.8%,–,–,–,–,–,–,–,–,–,–
C=CCc1cc2c(cc1O)O[C@H](c1ccc(OC)c(OC)c1)[C@H]2C,83.2%,19.5%,22.8%,82.9%,Non-Toxic,Active,57.2%,35.1%,42.8%,57.7%,42.3%,64.9%,Active,Activity [5]: 11.3%; Activity [6]: 98.5%; Activity [7]: Active; Activity [8]: 1.53%; Activity (Mus musculus [10]): 1.09%; Activity (Mus musculus [11]): 11.2%; Activity [12]: 82.5%; Activity (Mus musculus [16]): Active; Activity [17]: Active; Activity [18]: Dde; Activity (Mus musculus [22]): 71.3%; Activity (Mus musculus [24]): 0.53%; Activity [26]: Active; Activity [27]: 17.5%; Activity [28]: Active; Activity [29]: Dde; Activity [30]: 88.7%
C[C@]12CCC(=O)C=C1CC[C@@H]1[C@@H]2[C@@H](O)C[C@@]2(C)[C@H]1CC[C@]2(O)C(=O)CO,–,–,–,–,–,–,–,–,–,–,–,–,Active,–
COc1ccc(/C=C/COc2cccc(O)c2)cc1OC,–,–,–,–,Non-Toxic,–,74.9%,24%,25.1%,74.1%,25.9%,76%,Active,–
C=CCOc1cccc(OC/C=C/c2ccc(OC)c(OC)c2)c1,–,–,–,–,Non-Toxic,Active,74.4%,14.8%,25.6%,76.1%,23.9%,85.2%,Active,–
C=CCC1=C[C@]2(OC)C(=CC1=O)O[C@H](c1ccc(OC)c(OC)c1)[C@H]2C,–,–,–,–,Non-Toxic,–,75.7%,14.3%,24.3%,78.6%,21.4%,85.7%,Active,–
